Laboratory results from ChEMBL document CHEMBL3272297, “Lipophilicity and serotonin agonist activity in a series of 4-substituted mescaline analogues” (J Med Chem, 1977).

Columns and labels:
Ovis aries [1] = species: Ovis aries; test: Agonist activity at serotonin receptor in sheep umbilical artery assessed increase of mescaline-induced contraction; assay type: tissue-based
In short: (§1)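 Serotonin-receptor agonism measured in an isolated sheep umbilical artery preparation from dose-response curves giving ED50 values. The ratio (mescaline ED50 / compound ED50) is calculated from the data within each experimental series, with mescaline run as a time control. Data are reported over n tissues with the standard error of the geometric mean.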

Ovis aries [2] = species: Ovis aries; test: Potency ratio, ratio of mescaline ED50 to compound ED50 for serotonin receptor in sheep umbilical artery assessed increase of mescaline-induced contraction; assay type: tissue-based; in short: as §1
[3] = 1-Octanol-water partition coefficient, log P of the compound at pH 8; assay type: physicochemical

SMILES: COc1cc(CCN)cc(OC)c1OC(C)C
- ED50 (Ovis aries [1]): 5 ×10⁻⁷ M
- Ratio ED50 (Ovis aries [2]): 2.8
- logD [3]: 1.52

SMILES: COc1cc(CCN)cc(OC)c1OC [MESCALINE]
- ED50 (Ovis aries [1]): 1.4 ×10⁻⁶ M
- logD [3]: 0.78

SMILES: COc1cc(CCN)cc(OC)c1OCc1ccccc1
- ED50 (Ovis aries [1]): 4.6 ×10⁻⁷ M
- Ratio ED50 (Ovis aries [2]): 3.04
- logD [3]: 2.4

SMILES: CCCOc1c(OC)cc(CCN)cc1OC
- ED50 (Ovis aries [1]): 3.8 ×10⁻⁷ M
- Ratio ED50 (Ovis aries [2]): 3.68
- logD [3]: 1.7

SMILES: CCOc1c(OC)cc(CCN)cc1OC
- ED50 (Ovis aries [1]): 6.8 ×10⁻⁷ M
- Ratio ED50 (Ovis aries [2]): 2.06
- logD [3]: 1.11

SMILES: COc1cc(CCN)cc(OC)c1Br
- ED50 (Ovis aries [1]): 1.85 ×10⁻⁷ M
- Ratio ED50 (Ovis aries [2]): 7.57
- logD [3]: 2.03

SMILES: CCCCOc1c(OC)cc(CCN)cc1OC
- ED50 (Ovis aries [1]): 1.1 ×10⁻⁶ M
- Ratio ED50 (Ovis aries [2]): 1.27
- logD [3]: 2.32
